A short description of data set [1]: Antioxidant activity assessed as DPPH radical scavenging activity incubated for 15 mins under dark condition by spectrophotometric method. It counts as functional. An outline of the steps: (§1)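 DPPH radical-scavenging assay run in triplicate in MeOH with 10% DMSO. Compounds were serially diluted 10-fold from a top concentration of 1 mM, or 250 or 500 µM for some, down to 1 nM, with DPPH fixed at 0.1 mM. Incubation was 15 min at ambient temperature, protected from light, with A517 read. The compound-only series was subtracted, data normalized to no-inhibitor absorbance, and EC50 fitted by nonlinear dose–response.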
For orientation: Loss of DPPH colour is used to gauge radical scavenging.

Data set [2] deals with T1, Polyunsaturated fatty acid lipoxygenase ALOX15 (Homo sapiens, UniProt P16050).
T1 sequence (P16050 whole entry): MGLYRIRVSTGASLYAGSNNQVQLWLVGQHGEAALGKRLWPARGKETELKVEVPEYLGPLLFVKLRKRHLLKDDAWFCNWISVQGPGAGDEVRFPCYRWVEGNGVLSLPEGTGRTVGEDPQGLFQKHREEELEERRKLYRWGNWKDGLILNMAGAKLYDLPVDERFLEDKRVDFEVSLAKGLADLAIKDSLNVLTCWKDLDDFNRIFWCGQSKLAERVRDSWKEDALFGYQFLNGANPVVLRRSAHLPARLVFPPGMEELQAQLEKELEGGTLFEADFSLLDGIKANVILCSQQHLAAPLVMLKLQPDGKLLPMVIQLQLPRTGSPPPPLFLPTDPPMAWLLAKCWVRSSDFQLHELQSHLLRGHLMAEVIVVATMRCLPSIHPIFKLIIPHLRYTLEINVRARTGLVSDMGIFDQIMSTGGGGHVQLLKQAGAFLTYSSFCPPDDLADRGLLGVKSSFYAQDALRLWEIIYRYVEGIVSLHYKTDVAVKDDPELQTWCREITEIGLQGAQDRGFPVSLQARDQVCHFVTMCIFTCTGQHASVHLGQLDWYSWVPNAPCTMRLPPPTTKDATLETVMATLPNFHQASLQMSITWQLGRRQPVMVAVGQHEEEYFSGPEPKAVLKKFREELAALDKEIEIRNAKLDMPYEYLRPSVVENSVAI
Briefly: Inhibition of human recombinant N-terminal His6-tagged 15-LOX1 expressed in Escherichia coli BL21(DE3) using linoleic acid as substrate preincubated for 8 mins followed by substrate addition by UV absorption analysis.

The nature of data set [3]: Antioxidant activity assessed as DPPH radical scavenging activity at 500 uM incubated for 15 mins under dark condition by spectrophotometric method. It counts as functional. An outline of the steps:
as §1

The nature of data set [4]: Stability of compund in pH 7.5 HEPES buffer at 25 uM in presence of human recombinant N-terminal His6-tagged 15-LOX1 expressed in Escherichia coli BL21(DE3) by UV absorption analysis. As to conditions: pH 7.5, 25 µM. It counts as physicochemical. An outline of the steps: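 LA-free control in 25 mM HEPES pH 7.5 at 25 µM compound, run in triplicate. Buffer plus compound was mixed with 10 µL ethanol in place of substrate, then 15-LOX-1 enzyme solution was added. DMSO/buffer served as the vehicle control and buffer replaced enzyme in the blank. Absorbance at 234 nm was monitored over time.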

A short description of data set [5]: Stability of compund in pH 7.5 HEPES buffer at 25 uM in presence of substrate linoleic acid by UV absorption analysis. As to conditions: pH 7.5, 25 µM. It counts as physicochemical. An outline of the steps:
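Enzyme-free control in 25 mM HEPES pH 7.5 at 25 µM compound, run in triplicate, with buffer replacing enzyme. 10 µL of 500 µM linoleic acid stock in ethanol was added; ethanol alone served as the blank, and DMSO/buffer as the vehicle control. Absorbance at 234 nm was monitored over time.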

Data set [6] is described as follows: Antioxidant activity assessed as ferric ion reducing activity by measuring Fe2+ levels using Fe2+-TPTZ measured 15 secs for 5 mins by FRAP assay. It counts as functional.
The nature of data set [7]: Antioxidant activity assessed as DPPH radical scavenging activity at 250 uM incubated for 15 mins under dark condition by spectrophotometric method. It counts as functional. An outline of the steps:
as §1

Calls of active or inactive are those of the source. No cut-off for these calls is given here.

In the case of `O=C1O[C@H]([C@@H](O)CO)C(O)=C1O` [ASCORBIC ACID], the 50% effective concentration (EC50) in data set [1] was determined as 17.2 µM.

Consider `CCOC(=O)c1[nH]c2cc(Cl)ccc2c1/C=N/NC(=O)CC1CCCC1`, for which the IC50 in data set [2] was more than 10 µM.

For `CCOC(=O)c1[nH]c2cc(Cl)ccc2c1/C=N/NC(=O)COc1ccc(Cl)cc1`, the outcome in data set [3] was inactive. Moreover, the Stability result in data set [4] and in data set [5] was “Stable” each time. In data set [6], the Activity is less than 50 µmol/L.

With `CCOC(=O)c1[nH]c2cc(Cl)ccc2c1/C=N/NC(=O)COc1cccc2ccccc12`, in data set [2], the IC50 is more than 10 µM.

For `CCOC(=O)c1[nH]c2cc(Cl)ccc2c1/C=N/NC(=O)[C@H](Cc1ccccc1)NC(=O)OC(C)(C)C`, the IC50 in data set [2] is more than 10 µM.

Consider `CCOC(=O)c1[nH]c2cc(Cl)ccc2c1/C=N/NC(=O)Cc1cccnc1`, for which the Stability result in data set [4] and in data set [5] was “Stable” in each case. Moreover, the outcome in data set [1] was inactive. Further, the Activity in data set [6] was less than 50 µmol/L.

Consider `CCOC(=O)c1[nH]c2cc(Cl)ccc2c1/C=N/NC(=O)COc1ccccc1Cl`, for which the Stability result in data set [4] and in data set [5] was “Stable” throughout. Moreover, the Activity in data set [6] is less than 50 µmol/L. Also, in data set [7], the result was inactive.

Take `CCOC(=O)c1[nH]c2cc(Cl)ccc2c1/C=N/NC(=O)CCc1ccccc1`: the IC50 in data set [2] was more than 10 µM.

For the compound `CCCCC(=O)N/N=C/c1c(C(=O)OCC)[nH]c2cc(Cl)ccc12`, the IC50 in data set [2] was more than 10 µM.

As for `CCOC(=O)c1[nH]c2cc(Cl)ccc2c1/C=N/NC(=O)CCC(C)C`, the IC50 in data set [2] was more than 10 µM.

On to `CCOC(=O)c1[nH]c2cc(Cl)ccc2c1/C=N/NC(=O)C1CCN(C(=O)OC(C)(C)C)CC1`, for which the Stability entry in data set [4] and in data set [5] was “Stable” each time. Besides, the IC50 in data set [2] was 0.47 µM. Also, the result in data set [1] was inactive. Also, in data set [6], the Activity is less than 50 µmol/L.

In the case of `CCOC(=O)c1[nH]c2cc(Cl)ccc2c1/C=N/NC(=O)CCCOc1ccc(Cl)cc1Cl`, the IC50 in data set [2] is more than 10 µM.

Regarding `CCOC(=O)c1[nH]c2cc(Cl)ccc2c1/C=N/NC(=O)CSc1nc2ccccc2[nH]1`, the Stability entry in data set [4] and in data set [5] was “Stable” in each case. Also, the outcome in data set [1] was inactive. In data set [6], the Activity was less than 50 µmol/L.

For the compound `CCOC(=O)c1[nH]c2cc(Cl)ccc2c1/C=N/NC(=O)Cc1ccc(OC)c(OC)c1`, the Stability result in data set [4] and in data set [5] was “Stable” each time. In data set [6], the Activity is less than 50 µmol/L. Also, in data set [7], the outcome was inactive.

Regarding `CCOC(=O)c1[nH]c2cc(Cl)ccc2c1/C=N/NC(=O)COc1ccc([N+](=O)[O-])cc1`, the IC50 in data set [2] is more than 10 µM.

As for `CCOC(=O)c1[nH]c2cc(Cl)ccc2c1C=O`, the result in data set [1] was inactive. The Activity in data set [6] was less than 50 µmol/L.

Turning to `CCOC(=O)c1[nH]c2cc(Cl)ccc2c1/C=N/NC(=O)COc1ccccc1`, the result in data set [3] was inactive. Moreover, in data set [2], the IC50 is more than 10 µM. In addition, the Activity in data set [6] was less than 50 µmol/L.

On to `CCOC(=O)c1[nH]c2cc(Cl)ccc2c1/C=N/NC(=O)c1cc(C(C)(C)C)nn1Cc1cccc(C)c1`, for which, in data set [2], the IC50 was 4.22 µM. Also, the result in data set [1] was inactive. Also, in data set [6], the Activity was less than 50 µmol/L.

As to `CCOC(=O)c1[nH]c2cc(Cl)ccc2c1/C=N/NC(=O)CNc1cccc([N+](=O)[O-])c1`, the IC50 in data set [2] is more than 10 µM.

On to `CCOC(=O)c1[nH]c2cc(Cl)ccc2c1/C=N/NC(=O)Cc1cccs1`, for which, in data set [2], the IC50 was more than 10 µM.

For the compound `CCOC(=O)c1[nH]c2cc(Cl)ccc2c1/C=N/NC(=O)Cc1ccccc1`, the IC50 in data set [2] was more than 10 µM. Further, the outcome in data set [1] was inactive. Further, the Activity in data set [6] is less than 50 µmol/L.

For the compound `CCOC(=O)c1[nH]c2cc(Cl)ccc2c1/C=N/NC(=O)Cc1cccc(O)c1`, the Stability result in data set [4] and in data set [5] was “Stable” each time. Besides, the IC50 in data set [2] turned out to be 1.8 µM. For the same compound, in data set [1], the result was inactive. The Activity in data set [6] was less than 50 µmol/L.

As for `CCOC(=O)c1[nH]c2cc(Cl)ccc2c1/C=N/NC(=O)COc1ccc(Cl)cc1Cl`, the Stability entry in data set [4] and in data set [5] was “Stable” throughout. In data set [1], the outcome was inactive. Also, the Activity in data set [6] is less than 50 µmol/L.

For orientation: EC50 means the concentration needed to bring the measured effect to its halfway point. As usually defined, the IC50 is the concentration that inhibits the measured activity by half.

The values above are taken from ChEMBL document CHEMBL4393683, “A combinatorial approach for the discovery of drug-like inhibitors of 15-lipoxygenase-1” (Eur J Med Chem, 2019).
